These results are taken from ChEMBL document CHEMBL1123632, “Cardiotonic agents. 7. Inhibition of separated forms of cyclic nucleotide phosphodiesterase from guinea pig cardiac muscle by 4,5-dihydro-6-[4-(1H-imidazol-1-yl)phenyl]-3(2H)-pyridazinones and related compounds. Structure-activity relationships and correlation with in vivo positive inotropic …” (J Med Chem, 1987).

Experiment [1] is filed under the species Canis familiaris. Put plainly: Effective dose required to increase myocardial contractility in dog. In kind it is functional. The note with it: Canis lupus familiaris, Myocardium. In a few lines:
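Anesthetized mongrel dogs (either sex): pentobarbital 35 mg/kg iv, then 5 mg kg⁻¹ h⁻¹ infusion. After 30-min control, compound in saline or dilute HCl/NaOH diluted with saline given iv over 1 min, cumulative half-log doses (typically four to six), 10–30 min apart.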

Experiment [2] concerns the target T1, cGMP-dependent 3',5'-cyclic phosphodiesterase (Homo sapiens, UniProt O00408). Briefly: Inhibition of cGMP PDE II enzyme in guinea pig at 1E-5M concentration. The note with it: Cavia porcellus; target entry is the homologue from another species.
Experiment [3] addresses T2, Phosphodiesterase 3 (Homo sapiens, UniProt Q14432+Q13370). Briefly: Inhibitory concentration against cAMP PDE III enzyme in guinea pig. In kind it is protein assay, Cavia porcellus. As to conditions: target entry is the homologue from another species.
Experiment [4] has as its target T2, Phosphodiesterase 3. Briefly: Inhibition of cAMP PDE III enzyme in guinea pig at 1E-5M concentration. In kind it is protein assay. As to conditions: Cavia porcellus; target entry is the homologue from another species.
The target of experiment [5] is T3, Phosphodiesterase 1 (Homo sapiens, UniProt P54750+Q01064+Q14123). Put plainly: Inhibition of cAMP PDE I enzyme in guinea pig at 1E-4M. The note with it: Cavia porcellus; target entry is the homologue from another species. In kind it is protein assay.
Experiment [6] addresses T3, Phosphodiesterase 1. Briefly: Inhibition of cGMP PDE I enzyme in guinea pig at 1E-4M. In kind it is protein assay. As to conditions: Cavia porcellus; target entry is the homologue from another species.
Experiment [7] deals with T1, cGMP-dependent 3',5'-cyclic phosphodiesterase. Briefly: Inhibition of cAMP PDE II enzyme in guinea pig at 1E-4M. The note with it: Cavia porcellus; target entry is the homologue from another species.
Experiment [8] shares this target. Briefly: Inhibition of cGMP PDE II enzyme in guinea pig at 1E-4M. The note with it: Cavia porcellus; target entry is the homologue from another species.
For experiment [9], the target named is T2, Phosphodiesterase 3. Briefly: Inhibition of cAMP PDE III enzyme in guinea pig at 1E-4M. The note with it: Cavia porcellus; target entry is the homologue from another species. In kind it is protein assay.
For experiment [10], the target named is T3, Phosphodiesterase 1. Put plainly: Inhibitory concentration against cAMP PDE I enzyme in guinea pig. As to conditions: target entry is the homologue from another species. In kind it is protein assay, Cavia porcellus.
The target of experiment [11] is T3, Phosphodiesterase 1. Put plainly: Inhibitory concentration against cGMP PDE I enzyme in guinea pig. In kind it is protein assay, Cavia porcellus. The note with it: target entry is the homologue from another species.
The target in experiment [12] is T3, Phosphodiesterase 1. Briefly: Inhibition of cAMP PDE I enzyme in guinea pig at 1E-5M concentration. In kind it is protein assay. The note with it: Cavia porcellus; target entry is the homologue from another species.
Experiment [13] addresses T3, Phosphodiesterase 1. Briefly: Inhibition of cGMP PDE I enzyme in guinea pig at 1E-5M concentration. In kind it is protein assay. As to conditions: Cavia porcellus; target entry is the homologue from another species.
The target of experiment [14] is T1, cGMP-dependent 3',5'-cyclic phosphodiesterase. Briefly: Inhibition of cAMP PDE II enzyme in guinea pig at 1E-5M concentration. As to conditions: Cavia porcellus; target entry is the homologue from another species.
The target is the same in experiment [15]. Put plainly: Inhibition of cGMP PDE II enzyme in guinea pig at 1E-4M concentration. As to conditions: Cavia porcellus; target entry is the homologue from another species.
For experiment [16] the target is unchanged. Put plainly: Inhibition of PDE II enzyme in guinea pig. More on the design: species or system Cavia porcellus. As to conditions: target entry is the homologue from another species.
Experiment [17] has the same target. Put plainly: Inhibitory concentration against cGMP PDE II enzyme in guinea pig. Details: species or system Cavia porcellus. As to conditions: target entry is the homologue from another species.
Experiment [18] addresses T2, Phosphodiesterase 3. Put plainly: Inhibition of cAMP PDE III enzyme in guinea pig at 1E-4M concentration. In kind it is protein assay. As to conditions: Cavia porcellus; target entry is the homologue from another species.
In experiment [19] the target is T3, Phosphodiesterase 1. Briefly: Inhibition of cAMP PDE I enzyme in guinea pig at 1E-4M concentration. In kind it is protein assay. As to conditions: Cavia porcellus; target entry is the homologue from another species.
The target in experiment [20] is T3, Phosphodiesterase 1. Briefly: Inhibition of cGMP PDE I enzyme in guinea pig at 1E-4M concentration. In kind it is protein assay. The note with it: Cavia porcellus; target entry is the homologue from another species.
A short description of experiment [21]: Ratio of IC50 values for PDE III and PDE I.
Experiment [22] can be described thus: Ratio of IC50 values for PDE III and PDE II.
Experiment [23] concerns the target PDE I (Cavia porcellus). Put plainly: Inhibitory concentration against cAMP PDE I enzyme in guinea pig.
For experiment [24], the target named is PDE I (Cavia porcellus). Briefly: Inhibitory concentration against cGMP PDE I enzyme in guinea pig.
Experiment [25] relates to PDE II (Cavia porcellus). Briefly: Inhibition of cAMP PDE II enzyme in guinea pig at 1E-4M concentration.
Experiment [26] has as its target T1, cGMP-dependent 3',5'-cyclic phosphodiesterase. Put plainly: Inhibition of cGMP PDE II enzyme in guinea pig at 10e-4 M. The note with it: Cavia porcellus, target entry is the homologue from another species.
Experiment [27] has the same target. Briefly: Inhibitory concentration against cAMP PDE II enzyme in guinea pig. More on the design: species or system Cavia porcellus. The note with it: target entry is the homologue from another species.

T1 sequence (O00408 whole entry): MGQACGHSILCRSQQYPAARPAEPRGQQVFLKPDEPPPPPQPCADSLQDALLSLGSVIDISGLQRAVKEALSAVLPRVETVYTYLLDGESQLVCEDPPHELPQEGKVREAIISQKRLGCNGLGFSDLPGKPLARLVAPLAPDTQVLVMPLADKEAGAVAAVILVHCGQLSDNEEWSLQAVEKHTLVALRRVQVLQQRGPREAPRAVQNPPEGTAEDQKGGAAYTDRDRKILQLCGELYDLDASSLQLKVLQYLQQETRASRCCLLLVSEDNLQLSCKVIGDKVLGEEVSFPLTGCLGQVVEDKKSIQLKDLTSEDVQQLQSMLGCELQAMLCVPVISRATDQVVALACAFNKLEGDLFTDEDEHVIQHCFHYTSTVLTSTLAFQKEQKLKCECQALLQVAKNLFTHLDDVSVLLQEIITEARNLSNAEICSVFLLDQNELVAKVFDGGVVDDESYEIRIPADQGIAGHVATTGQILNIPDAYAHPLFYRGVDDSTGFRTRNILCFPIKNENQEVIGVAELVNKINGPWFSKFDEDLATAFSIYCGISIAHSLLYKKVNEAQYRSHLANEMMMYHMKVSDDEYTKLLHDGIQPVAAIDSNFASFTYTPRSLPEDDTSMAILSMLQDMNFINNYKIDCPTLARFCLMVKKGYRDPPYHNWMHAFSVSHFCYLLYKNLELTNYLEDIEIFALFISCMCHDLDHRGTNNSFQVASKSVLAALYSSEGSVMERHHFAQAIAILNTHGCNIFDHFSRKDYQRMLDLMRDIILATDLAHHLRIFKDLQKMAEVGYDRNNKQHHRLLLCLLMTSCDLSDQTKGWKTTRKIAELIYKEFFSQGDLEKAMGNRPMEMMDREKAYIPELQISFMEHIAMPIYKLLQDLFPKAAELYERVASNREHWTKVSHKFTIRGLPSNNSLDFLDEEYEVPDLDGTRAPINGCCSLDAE

For `CC1CC(c2ccc(-n3ccnc3)cc2)=NNC1=O` (stereo not given), the 50% effect level in experiment [1] (ED50) was put at a dose of 1 mg/kg. Moreover, the inhibition is 7% in experiment [2]; 25% in experiment [4]; 8% in experiment [5]; 8% in [6]; 27% in experiment [7]; 26% in [8]. In addition, the inhibition is 63% in [9], 0% in experiment [12], 2% in experiment [13] and 15% in experiment [14]. Besides, the IC50 was 43 µM in experiment [3], > 1000 µM in experiment [10] and > 1000 µM in experiment [11].

In experiment [1], `Nc1cc(-c2ccc(-n3ccnc3)cc2)nnc1O` registered an ED50 of 0.3 mg/kg. In addition, the inhibition in [15] was 51%; in experiment [2] it was 10%; in experiment [18], 64%; in experiment [4], 41%; in experiment [19], 20%; in experiment [12] it was 6%. Further, the inhibition in [20] is 28%; in experiment [13], 7%; in experiment [14], 13%; in experiment [25], 44%. For the same molecule, the IC50 was 110 µM in experiment [16]; 88 µM in [17]; 22 µM in experiment [3]; > 500 µM in [23]; > 500 µM in [24]. Moreover, the results for the Ratio in experiment [21] and in experiment [22] were < 44 and 200, respectively.

For `Cc1nccn1-c1ccc(C2=NNC(=O)CC2)cc1`, the 50% effect level in experiment [1] (ED50) was put at a dose of 0.3 mg/kg. The inhibition in experiment [2] was 4%; in experiment [26] it was 22%; in [18], 64%; in [4], 57%; in experiment [19], 16%; in experiment [12], 1%. For the same molecule, the inhibition in experiment [20] was determined as 18%; in experiment [13] it was 0%; in experiment [14], 8%; in experiment [25], 19%. Besides, the IC50 in experiment [17] was found to be 380 µM; in experiment [3], 2.3 µM; in [27] it was 420 µM; in [23], 790 µM; in experiment [24], 530 µM. For the same molecule, the Ratio came out at 2.9 in [21] and 5.4 in [22].
